# Bioassay records: PubChem BioAssay, several laboratories
# Shown is part of a subset that was picked to be rich in hits.
# GSH bead fluor: compound fluorescence on glutathione beads, profiling panel, artefact control, biophysical, 488/530 nm, flow cytometry; AID 1776, 2009; fluorescence (KMESF) at 10 µM; GSH beads flow cytometry, compound fluorescence 488/530 nm; stronger effect = higher value; 0.25% of 190,000 active; in the data active = fluorescence above about 89;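 note: glutathione beads carrying GST-tagged Bcl family fusion proteins plus one bare bead set; values are compound well signal with DMSO vehicle wells as background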
# PKD1 inh: inhibitors of human PKD1 kinase, biochemical, fluorescence polarization | Serine/threonine-protein kinase D1 (Homo sapiens), Q15139 | PKD1 kinase fluorescence polarization assay | inhibition, % (concentration not given with the values) | 0.056% of 200,000 active | AID 797, 2007
# Lmaj promast: Leishmania major promastigote growth inhibition, primary screen | inhibition, % at 10 µM | Leishmania major promastigotes, resazurin fluorescence viability | 9% of 200,000 active;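 note: promastigotes grown with compound for 44 hours at 28 °C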
# ABCG2 block: ABCG2 efflux pump inhibitors, primary screen, multiplex with ABCB1, IgMXP3 cells, flow cytometry; AID 1325, 2008; JC-1 efflux; Broad substrate specificity ATP-binding cassette transporter ABCG2 (Homo sapiens), Q9UNQ0; 0.1% of 190,000 active; inhibition, % at 6.6 µM;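 active = inhibition above 80%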;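 note: 0% = DMSO and 100% = nicardipine control wells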
#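 Test system: IgMXP3 cells (ABCG2) mixed with DDAO far-red-labelled CCRF-Adr cells (ABCB1). Reagent: JC-1 transporter substrate. Compound dosing: single test compound dose, 6.6 µM final. Times: 10 min compound exposure, 25 °C. Detection: flow cytometry of retained JC-1 fluorescence. Read-out basis: efflux inhibition in percent versus controls. Controls: nicardipine and DMSO wells.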
# ABCB1 block: ABCB1 efflux pump inhibitors, primary screen, cell-based, multiplex, flow cytometry, ABCG2 counter-screen | ATP-dependent translocase ABCB1 (Homo sapiens), P08183 | CCRF-Adr cells, JC-1 efflux | inhibition, % at 6.6 µM | 0.067% of 190,000 active; in the data active = inhibition above about 40%;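 note: 0% = vehicle and 100% = reference inhibitor; higher value means more JC-1 retained so stronger ABCB1 efflux block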
# Avidin bead fluor: green autofluorescence of compounds with avidin beads – biophysical, 488/530 nm, flow cytometry, artefact control, profiling panel. compound fluorescence 488/530 nm; stronger effect = higher value. fluorescence (KMESF) at 10 µM. 0.38% of 220,000 active. AID 1775, 2009; in the data active = fluorescence above about 47
# The depositor's hits bear a star; / = no result shown. Cut-off read from the data, not from the text of the source, unless noted: active = inhibition above about 50%; inactive = the rest.
SMILES,GSH bead fluor,PKD1 inh,Lmaj promast,ABCG2 block,ABCB1 block,Avidin bead fluor
O=C(Nc1ccccc1)c1ccccc1N=Cc1cccc(O)c1,10,-3,11,2,0,11
COc1ccc(OC)c(N2Cc3ccccc3C2)c1,19,-5,-2,1,0,/
CN(C)NC(=O)c1ccc([N+](=O)[O-])s1,/,/,/,/,/,3
COc1ccc(CCN=C(N)NS(=O)(=O)c2cccs2)cc1,11,-2,-8,2,0,25
Cc1ccnc(NC(=O)c2ccc([N+](=O)[O-])o2)c1,29,2,99*,7,0,-1
CCOC(=O)Cc1cc(-c2ccc(O)cc2)nc2ccc3ccccc3c12,27,-11,15,5,0,8
Fc1ccccc1Cc1noc(CN(Cc2ccccn2)CC2CCCO2)n1 (centres undefined),13,-6,-5,-1,0,7
CCCC(c1nnnn1CCOC)N1CCN(c2nc3ccccc3s2)CC1 (centres undefined),11,-7,6,3,1,15
CCN1CCN(c2nc3c(c(=O)[nH]c(=O)n3C)n2CCSc2nc3ccccc3s2)CC1,20,-11,-3,2,0,10
COc1ccc(-n2c(-c3ccccc3)c[n+]3c2CCC3)cc1,/,/,/,/,/,8
CS(=O)(=O)N1CCN(c2ccccc2NC(=O)Cc2ccc(Cl)cc2)CC1,16,4,7,3,1,8
OC(CNC1CCCCC1)COCCOc1ccc(Br)cc1 (centres undefined),10,-16,95*,4,1,13
Cc1nc2c(C#N)c(C)[nH]n2c(=O)c1Cc1ccccc1,28,-10,87*,-1,0,7
CCOC(=O)c1c[nH]c2c(C(F)(F)F)cccc2c1=O,13,-4,-1,1,1,5
COc1ccc(NC(=O)CSc2ncn(-c3ccccc3)n2)cc1Cl,9,2,2,3,0,10
Cc1c(CN2CCCC(CO)(Cc3cccc(Cl)c3)C2)cnn1C (centres undefined),24,-5,61*,1,1,10
COc1ccc(-c2csc(NC(=O)CSc3nc(SC)ns3)n2)cc1,16,-9,52*,-3,0,12
O=C(NCCCc1ccccc1)c1cc([N+](=O)[O-])ccc1Cl,24,-4,-3,2,1,11
COc1cc(/C=C(\C#N)C(=O)NCC2CCCO2)ccc1OC(C)C (centres undefined),10,-11,79*,10,/,17
C=CCNc1ncnc2c1[nH]c1ccc(C)cc12,12,-1,83*,0,0,34
O=C(O)CNC(=O)CC1S/C(=N/N=C2\CSC(=O)N2)NC1=O (centres undefined),8,-4,-8,2,1,19
COc1cc([N+](=O)[O-])ccc1-c1ccc(/C=N/NC(=O)c2ccccc2O)o1,/,/,/,/,/,9
CCOC(=O)c1[nH]c(C)c(C(=O)OCC(=O)Nc2sc3c(c2C#N)CCCCC3)c1C,16,-1,-1,15,4,10
CCOC(=O)C(=O)/C(=C\N(C)C)c1onc(-c2c(F)cccc2Cl)c1C(=O)OC,56,-4,-6,4,1,3
CCc1ccc2c(c1)C(c1ccc(N3CCOCC3)cc1)=NNC(c1ccncc1)=N2,11,4,57*,4,1,10
OCC1(Cc2ccc(Cl)cc2)CCN(Cc2ccccc2F)CC1,14,-9,57*,8,1,2
CCN(CC)S(=O)(=O)c1ccc2c(c1)nc(CCC(=O)Nc1ccccc1Cc1ccccc1)n2CC,36,6,86*,5,2,10
Cn1c(NCCCN2CCOCC2)nc2c1c(=O)n(Cc1ccc(Cl)c(Cl)c1)c(=O)n2C,40,-1,99*,5,5,6
Cc1ccc2c(c1)cc(CN(Cc1cccnc1)C(=O)NCc1ccccc1)c1nnnn12,40,-2,100*,4,3,2
